Drawing on ChEMBL document CHEMBL4270603, “Computer-aided drug discovery: Novel 3,9-disubstituted eudistomin U derivatives as potent antibacterial agents” (Eur J Med Chem, 2018), this text covers MIC for 30 molecules.

≈ marks a conversion by molar mass, not a printed value.

What all share (format): functional
The subject of assay [1] is Ralstonia solanacearum. In words: Antibacterial activity against Ralstonia solanacearum CGMCC 1.12711 measured after 12 to 14 hrs. Put shortly:
(§1)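 In vitro double dilution method, run alongside fosfomycin sodium, ciprofloxacin and propineb as positive controls.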

In assay [2] the test system is Staphylococcus aureus. In words: Antibacterial activity against Staphylococcus aureus CGMCC 1.8721 measured after 12 to 14 hrs. A digest of the protocol: (§2)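 Twofold (double) dilution method for in vitro antibacterial activity, with fosfomycin sodium, ciprofloxacin and propineb as positive controls.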
Assay [3] concerns Bacillus cereus. In words: Antibacterial activity against Bacillus cereus CGMCC 1.1846 measured after 12 to 14 hrs. A digest of the protocol:
as §2

Assay [4] has as its system Staphylococcus aureus. In words: Antibacterial activity against methicillin-resistant Staphylococcus aureus ATCC 43300 measured after 12 to 14 hrs. Put shortly: as §1

Regarding `COC(=O)c1cc2c3ccccc3n(Cc3ccc(C)cc3)c2c(-c2cn(C(C)=O)c3ccccc23)n1`, the MIC in assay [1], in assay [2], in assay [3] and in assay [4] was above 100 µM throughout.
For `OCc1cc2c3ccccc3n(Cc3ccccc3)c2c(-c2c[nH]c3ccccc23)n1`, the MIC is 12.5 µM (≈ 5.04 µg/mL) in assay [1], 12.5 µM (≈ 5.04 µg/mL) in assay [2], 12.5 µM (≈ 5.04 µg/mL) in assay [3] and 100 µM (≈ 40.3 µg/mL) in assay [4].
As to `COC(=O)c1cc2c3ccccc3n(Cc3ccccc3Cl)c2c(-c2cn(C(C)=O)c3ccccc23)n1`, the MIC was above 100 µM in assay [1], 100 µM (≈ 50.8 µg/mL) in assay [2], above 100 µM in assay [3] and above 100 µM in assay [4].
As to `COC(=O)c1cc2c([nH]c3ccccc32)c(-c2cn(C(C)=O)c3ccccc23)n1`, the minimum inhibitory concentration (MIC) in assay [1], in assay [2], in assay [3] and in assay [4] was above 100 µM each time.
`OCc1cc2c3ccccc3n(Cc3ccc(C(F)(F)F)cc3)c2c(-c2c[nH]c3ccccc23)n1`: the MIC in assay [1], in assay [2], in assay [3] and in assay [4] was 25 µM (≈ 11.8 µg/mL) in each case.
In the case of `OCc1cc2c3ccccc3n(Cc3cccc(Br)c3)c2c(-c2c[nH]c3ccccc23)n1`, the minimum inhibitory concentration (MIC) was 25 µM (≈ 12.1 µg/mL) in assay [1], 25 µM (≈ 12.1 µg/mL) in assay [2], 25 µM (≈ 12.1 µg/mL) in assay [3] and above 100 µM in assay [4].
Take `O=C(O)c1cn(C2CC2)c2cc(N3CCNCC3)c(F)cc2c1=O` [CIPROFLOXACIN]: the MIC in assay [1] was 3.12 µM (≈ 1.04 µg/mL); in assay [2] it was 3.12 µM (≈ 1.04 µg/mL); in assay [3] it was 6.25 µM (≈ 2.07 µg/mL); in assay [4], 12.5 µM (≈ 4.14 µg/mL).
For the molecule `OCc1cc2c3ccccc3n(Cc3cccc(F)c3)c2c(-c2c[nH]c3ccccc23)n1`, the MIC is 50 µM (≈ 21.1 µg/mL) in assay [1], 25 µM (≈ 10.5 µg/mL) in assay [2], 50 µM (≈ 21.1 µg/mL) in assay [3] and above 100 µM in assay [4].
On to `COC(=O)c1cc2c3ccccc3n(Cc3cccc(Cl)c3)c2c(-c2cn(C(C)=O)c3ccccc23)n1`, for which the minimum inhibitory concentration (MIC) in assay [1], in assay [2], in assay [3] and in assay [4] was above 100 µM in each case.
For the molecule `COC(=O)c1cc2c3ccccc3n(Cc3ccccc3Br)c2c(-c2cn(C(C)=O)c3ccccc23)n1`, the minimum inhibitory concentration (MIC) in assay [1], in assay [2], in assay [3] and in assay [4] was above 100 µM in each case.
Consider `COC(=O)c1cc2c3ccccc3n(Cc3cccc(Br)c3)c2c(-c2cn(C(C)=O)c3ccccc23)n1`, for which the MIC in assay [1], in assay [2], in assay [3] and in assay [4] was above 100 µM each time.
In the case of `C[C@@H]1O[C@@H]1P(=O)(O)O` [PHOSPHOMYCIN DISODIUM], the minimum inhibitory concentration (MIC) in assay [1] worked out at 50 µM; in assay [2] it was 100 µM; in assay [3], 25 µM; in assay [4], 50 µM.
`OCc1cc2c3ccccc3n(Cc3cccc(Cl)c3)c2c(-c2c[nH]c3ccccc23)n1`: the MIC in assay [1] was 50 µM (≈ 21.9 µg/mL); in assay [2] it was 25 µM (≈ 10.9 µg/mL); in assay [3], 25 µM (≈ 10.9 µg/mL); in assay [4], above 100 µM.
Turning to `OCc1cc2c3ccccc3n(Cc3ccccc3Br)c2c(-c2c[nH]c3ccccc23)n1`, the MIC in assay [1] was 50 µM (≈ 24.1 µg/mL); in assay [2] it was 12.5 µM (≈ 6.03 µg/mL); in assay [3], 25 µM (≈ 12.1 µg/mL); in assay [4], above 100 µM.
For `COC(=O)c1cc2c3ccccc3n(Cc3ccc(F)cc3)c2c(-c2cn(C(C)=O)c3ccccc23)n1` the same measures were above 100 µM, above 100 µM, above 100 µM and above 100 µM.
For `OCc1cc2c3ccccc3n(Cc3ccccc3Cl)c2c(-c2c[nH]c3ccccc23)n1` the same measures were 25 µM (≈ 10.9 µg/mL), 25 µM (≈ 10.9 µg/mL), 50 µM (≈ 21.9 µg/mL) and above 100 µM.
Take `OCc1cc2c3ccccc3n(Cc3ccccc3F)c2c(-c2c[nH]c3ccccc23)n1`: the MIC in assay [1] was 25 µM (≈ 10.5 µg/mL); in assay [2] it was 25 µM (≈ 10.5 µg/mL); in assay [3] it was 50 µM (≈ 21.1 µg/mL); in assay [4], above 100 µM.
Turning to `COC(=O)c1cc2c3ccccc3n(Cc3cccc(F)c3)c2c(-c2cn(C(C)=O)c3ccccc23)n1`, the MIC in assay [1], in assay [2], in assay [3] and in assay [4] was above 100 µM in each case.
As to `COC(=O)c1cc2c3ccccc3n(Cc3cccc(C(F)(F)F)c3)c2c(-c2cn(C(C)=O)c3ccccc23)n1`, the MIC in assay [1], in assay [2], in assay [3] and in assay [4] was above 100 µM in each case.
Turning to `OCc1cc2c3ccccc3n(Cc3ccc(Cl)cc3)c2c(-c2c[nH]c3ccccc23)n1`, the MIC in assay [1] was found to be 12.5 µM (≈ 5.47 µg/mL); in assay [2], 25 µM (≈ 10.9 µg/mL); in assay [3] it was 12.5 µM (≈ 5.47 µg/mL); in assay [4], 50 µM (≈ 21.9 µg/mL).
For the molecule `COC(=O)c1cc2c3ccccc3n(Cc3ccccc3C(F)(F)F)c2c(-c2cn(C(C)=O)c3ccccc23)n1`, the MIC in assay [1], in assay [2], in assay [3] and in assay [4] was above 100 µM in each case.
`COC(=O)c1cc2c3ccccc3n(Cc3ccc(Cl)cc3)c2c(-c2cn(C(C)=O)c3ccccc23)n1`: the MIC in assay [1], in assay [2], in assay [3] and in assay [4] was above 100 µM in each case.
As for `COC(=O)c1cc2c3ccccc3n(Cc3cccc(C)c3)c2c(-c2cn(C(C)=O)c3ccccc23)n1`, the MIC in assay [1], in assay [2], in assay [3] and in assay [4] was above 100 µM each time.
For the molecule `OCc1cc2c3ccccc3n(Cc3ccccc3C(F)(F)F)c2c(-c2c[nH]c3ccccc23)n1`, the MIC came to 50 µM (≈ 23.6 µg/mL) in assay [1], 50 µM (≈ 23.6 µg/mL) in assay [2], 50 µM (≈ 23.6 µg/mL) in assay [3] and 100 µM (≈ 47.1 µg/mL) in assay [4].
For `Cc1ccccc1Cn1c2ccccc2c2cc(CO)nc(-c3c[nH]c4ccccc34)c21`, the minimum inhibitory concentration (MIC) in assay [1] is 12.5 µM (≈ 5.22 µg/mL); in assay [2], 25 µM (≈ 10.4 µg/mL); in assay [3] it was 50 µM (≈ 20.9 µg/mL); in assay [4], above 100 µM.
For `COC(=O)c1cc2c3ccccc3n(Cc3ccc(C(F)(F)F)cc3)c2c(-c2cn(C(C)=O)c3ccccc23)n1`, the minimal inhibitory concentration (MIC) in assay [1], in assay [2], in assay [3] and in assay [4] was above 100 µM in each case.
For the molecule `COC(=O)c1cc2c3ccccc3n(Cc3ccccc3F)c2c(-c2cn(C(C)=O)c3ccccc23)n1`, the MIC in assay [1], in assay [2], in assay [3] and in assay [4] was above 100 µM in each case.
Take `Cc1ccc(Cn2c3ccccc3c3cc(CO)nc(-c4c[nH]c5ccccc45)c32)cc1`: the MIC in assay [1] was determined as 12.5 µM (≈ 5.22 µg/mL); in assay [2], 25 µM (≈ 10.4 µg/mL); in assay [3], 25 µM (≈ 10.4 µg/mL); in assay [4] it was 25 µM (≈ 10.4 µg/mL).
Take `COC(=O)c1cc2c3ccccc3n(Cc3ccccc3C)c2c(-c2cn(C(C)=O)c3ccccc23)n1`: the minimal inhibitory concentration (MIC) in assay [1] was above 100 µM; in assay [2] it was above 100 µM; in assay [3], 100 µM (≈ 48.8 µg/mL); in assay [4], above 100 µM.
For `COC(=O)c1cc2c3ccccc3n(Cc3ccc(Br)cc3)c2c(-c2cn(C(C)=O)c3ccccc23)n1`, the MIC in assay [1], in assay [2], in assay [3] and in assay [4] was above 100 µM in each case.

The MIC is the least concentration at which growth counts as inhibited. Read a high MIC as weaker potency.
